{"source": "paper PMC5788574", "about": "(The Journal of comparative neurology, 2017)", "key": {"α4β2* nAChRs [1]": {"tested_on": "α4β2* nAChRs", "assay": "Human brain [18F]Nifene PET, distribution volume ratio", "assay_type": "in vivo", "details": "for DVR ATR / DVR CB / DVR Frontal cortex / DVR LG / DVR OG / DVR Pit / DVR Red Nucleus / DVR SLF / DVR SN/VTA / DVR Thalamus: corpus callosum reference", "method_in_brief": "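Eight healthy volunteers (4 male, 4 female), 21–69 years. Bolus of about 185 MBq radiotracer, then 90 min dynamic 3-D acquisition on an HR+ scanner. Frames were […], reconstructed by filtered back projection with a 4 mm Gaussian filter. FreeSurfer regions came from coregistered 3 T MRI. Parametric DVR images were made by MRTM2 with corpus callosum as reference.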"}, "[2]": {"assay": "Tolerability of [18F]Nifene in human PET subjects", "assay_type": "in vivo", "details": "185 MBq, <0.10 μg per injection", "method_in_brief": "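Healthy volunteers aged 21–69 (4 male, 4 female) studied under an FDA investigational new drug application. Each received a bolus of about 185 MBq radiotracer in sterile saline. Vital signs and laboratory results were assessed for adverse or clinically detectable pharmacologic effects.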"}, "α4β2* nAChRs [3]": {"tested_on": "α4β2* nAChRs", "assay": "Mouse brain [18F]Nifene PET/CT", "assay_type": "in vivo", "details": "mouse PET", "method_in_brief": "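BALB/c mice (25–30 g) were induced with 4% isoflurane and kept on 2% during the scan. A bolus of about 9.25 MBq radiotracer was followed by dynamic acquisition for up to 120 min, then CT for attenuation correction. Images were coregistered to an MRI mouse template. Time-activity curves came from atlas-guided VOIs without partial volume correction. Logan noninvasive DVR, with BPND = DVR−1.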"}, "α4β2* nAChRs [4]": {"tested_on": "α4β2* nAChRs", "assay": "Rat brain [18F]Nifene PET/CT", "assay_type": "in vivo", "details": "rat PET", "method_in_brief": "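Sprague-Dawley rats (250–400 g) were induced with 4% isoflurane and kept on 2.5% during the scan. A bolus of about 24 MBq radiotracer was followed by dynamic acquisition for up to 120 min, then CT for attenuation correction. Images were normalized to stereotaxic space via an MRI rat template. Time-activity curves came from atlas-guided VOIs without partial volume correction. Logan noninvasive DVR, with BPND = DVR−1.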"}, "α4β2* nAChRs [5]": {"tested_on": "α4β2* nAChRs", "assay": "Rhesus monkey brain [18F]Nifene PET", "assay_type": "in vivo, rhesus monkey (Macaca mulatta)", "method_in_brief": "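Rhesus monkeys (8–10 kg) had ketamine/xylazine IM, or ketamine/atropine IM plus 1–2% isoflurane. A bolus of about 48–111 MBq radiotracer was followed by at least 120 min acquisition on an HR+ or microPET scanner. Data were binned into 23 frames and reconstructed by filtered back projection. Circular ROIs on cerebellum, thalamus, lateral geniculate and cortex gave time-activity curves and BPND.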"}, "α4β2* nAChRs [6]": {"tested_on": "α4β2* nAChRs", "assay": "[18F]Nifene PET across species", "assay_type": "in vivo", "details": "all species (mice, rats, monkeys, and humans)"}, "[7]": {"details": "after intravenous administration; ref Kant et al., 2011; cited from earlier work"}, "[8]": {"details": "ref Kimes et al., 2003; cited from earlier work"}, "[9]": {"details": "human PET, females Avg±SD (4 subjects)"}, "[10]": {"details": "human PET, males Avg±SD (4 subjects)"}, "[11]": {"details": "human PET, males Avg±SD (4 subjects), listed as 18F-Nifene"}}}
{"compound": "[18F]c1ncccc1OC[C@@H]1C=CCN1", "note": "[[^18F]Nifene, 2-[18F]fluoro-3-[2-((S)-3-pyrrolinyl)methoxy]pyridine]", "values": [{"measurement": "Binding in habenula", "setting": "α4β2* nAChRs [1]; human PET", "result": "low levels"}, {"measurement": "Ratio of thalamus to corpus callosum", "setting": "α4β2* nAChRs [1]; human PET", "result": 2.6}, {"measurement": "DVR, anterior thalamic radiation (white matter)", "setting": "α4β2* nAChRs [1]; human PET, all subjects", "result": "~ 1.6"}, {"measurement": "DVR, red nucleus", "setting": "α4β2* nAChRs [1]; human PET, all subjects", "result": "1.6–1.7"}, {"measurement": "DVR, superior longitudinal fasciculus", "setting": "α4β2* nAChRs [1]; human PET, all subjects", "result": "~ 1.5"}, {"measurement": "DVR ATR", "setting": "α4β2* nAChRs [1]; [9]", "result": 1.67}, {"measurement": "DVR CB", "setting": "α4β2* nAChRs [1]; [9]", "result": "1.54 ± 0.25"}, {"measurement": "DVR Frontal cortex", "setting": "α4β2* nAChRs [1]; [9]", "result": "1.38 ± 0.15"}, {"measurement": "DVR LG", "setting": "α4β2* nAChRs [1]; [9]", "result": "2.46 ± 0.07"}, {"measurement": "DVR OG", "setting": "α4β2* nAChRs [1]; [9]", "result": 1.41}, {"measurement": "DVR Pit", "setting": "α4β2* nAChRs [1]; [9]", "result": 1.57}, {"measurement": "DVR Red Nucleus", "setting": "α4β2* nAChRs [1]; [9]", "result": 1.73}, {"measurement": "DVR SLF", "setting": "α4β2* nAChRs [1]; [9]", "result": 1.55}, {"measurement": "DVR SN/VTA", "setting": "α4β2* nAChRs [1]; [9]", "result": "1.75 ± 0.09"}, {"measurement": "DVR Thalamus", "setting": "α4β2* nAChRs [1]; [9]", "result": "2.58 ± 0.11"}, {"measurement": "DVR ATR", "setting": "α4β2* nAChRs [1]; [10]", "result": 1.58}, {"measurement": "DVR CB", "setting": "α4β2* nAChRs [1]; [10]", "result": "1.42 ± 0.18"}, {"measurement": "DVR Frontal cortex", "setting": "α4β2* nAChRs [1]; [10]", "result": "1.31 ± 0.11"}, {"measurement": "DVR LG", "setting": "α4β2* nAChRs [1]; [10]", "result": "2.17 ± 0.08"}, {"measurement": "DVR OG", "setting": "α4β2* nAChRs [1]; [10]", "result": 1.31}, {"measurement": "DVR Pit", "setting": "α4β2* nAChRs [1]; [10]", "result": 1.45}, {"measurement": "DVR Red Nucleus", "setting": "α4β2* nAChRs [1]; [10]", "result": 1.56}, {"measurement": "DVR SLF", "setting": "α4β2* nAChRs [1]; [10]", "result": 1.38}, {"measurement": "DVR SN/VTA", "setting": "α4β2* nAChRs [1]; [10]", "result": "1.60 ± 0.08"}, {"measurement": "DVR Thalamus", "setting": "α4β2* nAChRs [1]; [10]", "result": "2.24 ± 0.10"}, {"measurement": "DVR ATR", "setting": "α4β2* nAChRs [1]; [11]", "result": "1.58 ± 0.13"}, {"measurement": "DVR OG", "setting": "α4β2* nAChRs [1]; [11]", "result": "1.31 ± 0.12"}, {"measurement": "DVR Pit", "setting": "α4β2* nAChRs [1]; [11]", "result": "1.45 ± 0.22"}, {"measurement": "DVR Red Nucleus", "setting": "α4β2* nAChRs [1]; [11]", "result": "1.56 ± 0.13"}, {"measurement": "DVR SLF", "setting": "α4β2* nAChRs [1]; [11]", "result": "1.38 ± 0.15"}, {"measurement": "DVR ATR", "setting": "α4β2* nAChRs [1]; human one PET", "result": 1.68}, {"measurement": "DVR CB", "setting": "α4β2* nAChRs [1]; human one PET", "result": 1.40}, {"measurement": "DVR Frontal cortex", "setting": "α4β2* nAChRs [1]; human one PET", "result": 1.29}, {"measurement": "DVR LG", "setting": "α4β2* nAChRs [1]; human one PET", "result": 2.17}, {"measurement": "DVR OG", "setting": "α4β2* nAChRs [1]; human one PET", "result": 1.41}, {"measurement": "DVR Pit", "setting": "α4β2* nAChRs [1]; human one PET", "result": 1.62}, {"measurement": "DVR Red Nucleus", "setting": "α4β2* nAChRs [1]; human one PET", "result": 1.64}, {"measurement": "DVR SLF", "setting": "α4β2* nAChRs [1]; human one PET", "result": 1.55}, {"measurement": "DVR SN/VTA", "setting": "α4β2* nAChRs [1]; human one PET", "result": 1.53}, {"measurement": "DVR Thalamus", "setting": "α4β2* nAChRs [1]; human one PET", "result": 2.25}, {"measurement": "DVR ATR", "setting": "α4β2* nAChRs [1]; human seven PET", "result": 1.45}, {"measurement": "DVR CB", "setting": "α4β2* nAChRs [1]; human seven PET", "result": 1.50}, {"measurement": "DVR Frontal cortex", "setting": "α4β2* nAChRs [1]; human seven PET", "result": 1.34}, {"measurement": "DVR LG", "setting": "α4β2* nAChRs [1]; human seven PET", "result": 2.17}, {"measurement": "DVR OG", "setting": "α4β2* nAChRs [1]; human seven PET", "result": 1.33}, {"measurement": "DVR Pit", "setting": "α4β2* nAChRs [1]; human seven PET", "result": 1.63}, {"measurement": "DVR Red Nucleus", "setting": "α4β2* nAChRs [1]; human seven PET", "result": 1.37}, {"measurement": "DVR SLF", "setting": "α4β2* nAChRs [1]; human seven PET", "result": 1.18}, {"measurement": "DVR SN/VTA", "setting": "α4β2* nAChRs [1]; human seven PET", "result": 1.68}, {"measurement": "DVR Thalamus", "setting": "α4β2* nAChRs [1]; human seven PET", "result": 2.13}, {"measurement": "DVR ATR", "setting": "α4β2* nAChRs [1]; human three PET", "result": 1.47}, {"measurement": "DVR CB", "setting": "α4β2* nAChRs [1]; human three PET", "result": 1.18}, {"measurement": "DVR Frontal cortex", "setting": "α4β2* nAChRs [1]; human three PET", "result": 1.17}, {"measurement": "DVR LG", "setting": "α4β2* nAChRs [1]; human three PET", "result": 2.08}, {"measurement": "DVR OG", "setting": "α4β2* nAChRs [1]; human three PET", "result": 1.14}, {"measurement": "DVR Pit", "setting": "α4β2* nAChRs [1]; human three PET", "result": 1.17}, {"measurement": "DVR Red Nucleus", "setting": "α4β2* nAChRs [1]; human three PET", "result": 1.56}, {"measurement": "DVR SLF", "setting": "α4β2* nAChRs [1]; human three PET", "result": 1.36}, {"measurement": "DVR SN/VTA", "setting": "α4β2* nAChRs [1]; human three PET", "result": 1.55}, {"measurement": "DVR Thalamus", "setting": "α4β2* nAChRs [1]; human three PET", "result": 2.22}, {"measurement": "DVR ATR", "setting": "α4β2* nAChRs [1]; human two PET", "result": 1.69}, {"measurement": "DVR CB", "setting": "α4β2* nAChRs [1]; human two PET", "result": 1.61}, {"measurement": "DVR Frontal cortex", "setting": "α4β2* nAChRs [1]; human two PET", "result": 1.44}, {"measurement": "DVR LG", "setting": "α4β2* nAChRs [1]; human two PET", "result": 2.26}, {"measurement": "DVR OG", "setting": "α4β2* nAChRs [1]; human two PET", "result": 1.35}, {"measurement": "DVR Pit", "setting": "α4β2* nAChRs [1]; human two PET", "result": 1.36}, {"measurement": "DVR Red Nucleus", "setting": "α4β2* nAChRs [1]; human two PET", "result": 1.67}, {"measurement": "DVR SLF", "setting": "α4β2* nAChRs [1]; human two PET", "result": 1.43}, {"measurement": "DVR SN/VTA", "setting": "α4β2* nAChRs [1]; human two PET", "result": 1.66}, {"measurement": "DVR Thalamus", "setting": "α4β2* nAChRs [1]; human two PET", "result": 2.37}, {"measurement": "Tolerability in human subjects", "setting": "[2]", "result": "well tolerated in all the human subjects with no adverse side effects"}, {"measurement": "Tolerability in human subjects", "setting": "[2]; listed as [^18F] Nifene", "result": "well tolerated with no adverse effects"}, {"measurement": "Ratio of thalamus to cerebellum", "setting": "α4β2* nAChRs [3]", "result": 2}, {"measurement": "Ratio of thalamus to cerebellum", "setting": "α4β2* nAChRs [4]", "result": 3.1}, {"measurement": "Ratio of thalamus to cerebellum", "setting": "α4β2* nAChRs [5]", "result": 3.2}, {"measurement": "Thalamus reference region ratio", "setting": "α4β2* nAChRs [6]", "result": "> 2"}, {"measurement": "Radioactive components in rat brain", "setting": "[7]", "result": "the only radioactive component"}]}
{"compound": "Fc1ncccc1OC[C@@H]1CCN1", "note": "[[^18F]2-FA-85380, 2-fluoro-3-(2(S)-azetidinylmethoxy)pyridine]", "values": [{"measurement": "Dose with no adverse effects", "setting": "[8]", "result": "up to 10 pmol/kg"}]}
